Compound activity from PubChem.
In the library only some 1.6% were active in any assay of this set; here they are far more common.
NCF1 inh – p47phox/p22phox peptide binding inhibitors, primary screen, biochemical, uHTS, NADPH oxidase regulatory subunit; 220,000 tested, 0.53% active; AID 1274, 2008; Neutrophil cytosol factor 1 (Homo sapiens), P14598; inhibition, % at 24.7 µM; fluorescence polarization, 2 h;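 active = inhibition above about 30%, limit read from the data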;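 also: 0% = p47phox with labelled peptide and 100% = labelled peptide alone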
ABCG2 inh – ABCG2 efflux pump inhibitors, primary screen, multiplex with ABCB1, IgMXP3 cells, flow cytometry; Broad substrate specificity ATP-binding cassette transporter ABCG2 (Homo sapiens), Q9UNQ0; JC-1 efflux; inhibition, % at 6.6 µM; 190,000 tested, 0.1% active;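 active = inhibition above 80%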;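 also: 0% = DMSO and 100% = nicardipine control wells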
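Test system: IgMXP3 (ABCG2) plus far-red-tagged CCRF-Adr (ABCB1) cells / Amount: 3 million cells/mL in well / Reagent: JC-1 transporter substrate / Timing: 10 min compound exposure, 25 °C / Signal: flow cytometry, 530 nm JC-1 signal / Read-out: percent efflux inhibition, scaled nicardipine 100% to DMSO 0% / Benchmarks: nicardipine as high control, DMSO as low control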
PHOSPHO1 block – PubChem AID 1565; 290,000 tested, 1.1% active; inhibition, % at 13.3 µM; recombinant PHOSPHO1, absorbance phosphatase assay; in the data active = inhibition above about 60%
HSV replic up – enhancers of HSV replication in host cells, fold increase, host cell viability. HSV replication augmentation in cells. maximum fold increase. 220,000 tested, 0.005% active. AID 1956, 2009; in the data active = maximum fold increase above about 1.5; tested in PC3 cells
ABCB1 inh – ABCB1 efflux pump inhibitors, primary screen, cell-based, multiplex, flow cytometry, ABCG2 counter-screen; 190,000 tested, 0.067% active; ATP-dependent translocase ABCB1 (Homo sapiens), P08183; CCRF-Adr cells, JC-1 efflux; AID 1326, 2008; inhibition, % at 6.6 µM; in the data active = inhibition above about 40%;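 also: 0% = vehicle and 100% = reference inhibitor; higher value means more JC-1 retained so stronger ABCB1 efflux block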
Target sequence (P08183 whole entry, looked up): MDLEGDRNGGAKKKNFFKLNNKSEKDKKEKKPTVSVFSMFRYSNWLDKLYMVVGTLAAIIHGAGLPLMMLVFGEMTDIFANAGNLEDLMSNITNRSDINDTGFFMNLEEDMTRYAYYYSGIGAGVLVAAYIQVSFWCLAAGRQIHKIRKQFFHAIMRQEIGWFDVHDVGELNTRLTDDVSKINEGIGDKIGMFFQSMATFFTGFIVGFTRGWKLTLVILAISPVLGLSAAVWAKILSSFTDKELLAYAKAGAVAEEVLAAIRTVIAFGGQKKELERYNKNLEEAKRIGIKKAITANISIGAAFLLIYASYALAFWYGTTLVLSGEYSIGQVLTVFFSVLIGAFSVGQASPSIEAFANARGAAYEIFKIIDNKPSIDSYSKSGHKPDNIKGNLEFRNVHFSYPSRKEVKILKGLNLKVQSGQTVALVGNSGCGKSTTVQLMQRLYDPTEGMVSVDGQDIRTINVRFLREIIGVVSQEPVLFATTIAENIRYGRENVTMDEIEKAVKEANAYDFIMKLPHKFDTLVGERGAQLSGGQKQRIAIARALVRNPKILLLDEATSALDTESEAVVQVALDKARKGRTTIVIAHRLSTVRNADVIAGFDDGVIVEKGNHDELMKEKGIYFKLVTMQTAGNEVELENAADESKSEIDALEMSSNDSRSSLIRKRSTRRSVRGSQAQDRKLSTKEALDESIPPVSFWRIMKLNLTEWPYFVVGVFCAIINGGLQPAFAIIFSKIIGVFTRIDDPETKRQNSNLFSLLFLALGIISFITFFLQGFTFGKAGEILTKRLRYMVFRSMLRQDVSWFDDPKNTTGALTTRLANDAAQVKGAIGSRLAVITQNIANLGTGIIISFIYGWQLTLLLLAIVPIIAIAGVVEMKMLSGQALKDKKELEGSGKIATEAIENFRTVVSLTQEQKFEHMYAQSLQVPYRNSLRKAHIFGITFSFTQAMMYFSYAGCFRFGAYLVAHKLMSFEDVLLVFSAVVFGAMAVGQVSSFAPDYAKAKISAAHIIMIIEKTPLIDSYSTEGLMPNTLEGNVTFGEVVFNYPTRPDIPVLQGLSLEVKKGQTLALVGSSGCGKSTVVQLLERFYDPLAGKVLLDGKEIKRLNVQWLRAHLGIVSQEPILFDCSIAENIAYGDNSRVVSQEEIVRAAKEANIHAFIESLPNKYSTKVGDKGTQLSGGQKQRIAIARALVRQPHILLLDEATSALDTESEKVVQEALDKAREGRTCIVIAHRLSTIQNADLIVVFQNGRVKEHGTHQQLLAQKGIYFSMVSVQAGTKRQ
PKD1 kinase inh – inhibitors of human PKD1 kinase, biochemical, fluorescence polarization | Serine/threonine-protein kinase D1 (Homo sapiens), Q15139 | PKD1 kinase fluorescence polarization assay | inhibition, % (test concentration not listed) | 200,000 tested, 0.056% active | AID 797, 2007; in the data active = inhibition above about 50%
* hit, by the source's call; i = inactive; / = not tested or not shown.

SMILES	NCF1 inh	ABCG2 inh	PHOSPHO1 block	HSV replic up	ABCB1 inh	PKD1 kinase inh
O=C(Nc1cccc([N+](=O)[O-])c1)c1cccc(C(=O)Nc2cccc([N+](=O)[O-])c2)c1	41*	/	56	i	/	/
COc1cccc(CN2CCNC(=O)C2CC(=O)N(C)C2CCOCC2)c1OC (stereo not drawn)	/	/	66*	/	/	/
CCOC(=O)C1C(=O)OC(C)(C)C1C(CC)C(=O)c1c(C)cc(C)cc1C (stereo not drawn)	1	/	24	i	/	/
Nn1c(SCc2nc3ccccc3[nH]2)nnc1-c1ccccc1	-1	1	56	i	0	-5
COc1cc(NC(=O)COC(=O)c2ccc(S(=O)(=O)N3CC(C)CC(C)C3)cc2)c(C)cc1[N+](=O)[O-] (stereo not drawn)	39*	-2	2	i	0	-8
N#Cc1cc2c(nc1SCc1nc3ccccc3[nH]1)CCC2	-9	1	74*	i	0	-10
CC1=Nn2c(nnc2-c2ccccc2Cl)SC1	-4	3	74*	i	1	-5
CCC(C)N1CCNCC1 (stereo not drawn)	4	1	37	i	0	-4
CN(C)c1ccc(/C=C/c2cc[n+](C)cc2)cc1	-131	3	102*	/	2	1
CCCN1CCC(NC(=O)CC2C(=O)NCCN2Cc2ccccc2C)CC1 (stereo not drawn)	/	/	36	/	/	/
CCCn1c(=C(C#N)C#N)s/c(=C2\C=Cc3ccccc3N2CC)c1=O	37*	15	6	i	1	-17
Clc1ccc(N=c2ssnc2Cl)nc1	-8	3	92*	i	1	-4
COc1ccc(NC(=O)CN(C)S(=O)(=O)c2ccc3[nH]c(=O)oc3c2)cc1	/	/	63*	/	/	/
COc1ccccc1N(C)S(=O)(=O)c1ccc(C(=O)NC(C)(C)C)cc1	179*	1	11	/	0	-2
COc1ccc(/C=C2\SC(=O)N(CC(=O)NNC(=O)c3ccccc3O)C2=O)cc1	15	-12	15	i	-1	-5
CN(C)c1ccc(P(=O)(OC2CCCCC2)C(O)c2ccncc2)cc1 (stereo not drawn)	-13	/	36	i	/	/
CCCC(=O)Nc1ccc(-c2csc(N/N=C\c3ccncc3)n2)cc1	-14	/	14	i	/	/
COc1ccc2c(c1)c(C(=O)CNc1nc(C)cs1)c(C)n2C	-16	3	81*	i	1	14
Cc1nn(Cc2ccc(Cl)cc2)c(C)c1NC(=O)CSc1nc2c(c(C(F)(F)F)n1)CCc1ccccc1-2	45*	11	-14	i	2	-11
CC(=O)c1ccc(NC(=O)Cn2cnc(S(=O)(=O)N3CCC(C)CC3)c2)cc1	/	/	22	/	/	/
COc1ccc(-n2nc(C(=O)NCC(=O)NCCC3=CCCCC3)c3ccccc3c2=O)cc1OC	/	/	12	/	/	/
COc1ccc(S(=O)(=O)N(CC(=O)Nc2ccc3c(c2)OCO3)c2ccccc2OC)cc1	-11	11	9	i	2	-4
CCOCCCn1c(=NC(=O)c2ccco2)c(C(=O)OCC)cc2c(=O)n3cccc(C)c3nc21	0	/	28	i	/	/
Fc1ccc(CNn2cnnc2SCc2ccc(F)cc2)cc1	-15	-1	-4	i	0	-1
CCOC(=O)c1c(S(=O)(=O)NCc2ccco2)c(C)n(C)c1C	/	/	50	/	/	/
Cc1n[nH]c(=S)n1-c1ccccc1	-6	/	90*	i	/	/
O=C(OCC(=O)N1CCN(C(=O)c2ccco2)CC1)c1cc(-c2ccccc2)nc2ccccc12	-21	0	61*	i	1	3
COc1cccc(-n2nnnc2SCC(=O)c2cc(OC)ccc2OC)c1	-5	5	31	i	0	-3
S=c1[nH]nc(-c2cc(-c3ccco3)[nH]n2)n1-c1cccc2ccccc12	-15	19	94*	i	-2	-4
